From ChEMBL document CHEMBL3804783, “Identification of a Small Molecule Cyclophilin D Inhibitor for Rescuing Aβ-Mediated Mitochondrial Dysfunction” (ACS Med Chem Lett, 2016) come the findings set out here.

The target of data set [1] is Peptidyl-prolyl cis-trans isomerase F, mitochondrial (Mus musculus) (UniProt Q99KR7). The data set can be described thus: Inhibition of cyclophilin D in mouse brain cortical mitochondria assessed as suppression of calcium-induced mitochondrial swelling incubated for 5 mins by spectrophotometric analysis. The gist of the method:
(§1)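 Cortical mitochondria isolated from mice (100 μg) kept on ice for 5 min with or without inhibitor. Swelling then triggered by adding 200 μM Ca2+ to the reaction buffer and compared with vehicle-treated mitochondria.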

The nature of data set [2]: Effect on mouse brain cortical mitochondrial swelling at 10 to 100 uM incubated for 5 mins by spectrophotometric analysis. It counts as ADME, Mitochondria. The gist of the method: as §1
In data set [3] the test system is SK-N-SH. The experiment in a line: Cytotoxicty against human SK-N-SH cells at 5 to 100 uM after 48 hrs by MTT assay. It counts as cell-based. The gist of the method:
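SK-N-SH cells exposed at 37 °C for 48 h to 0, 5, 10, 25, 50 or 100 μM inhibitor diluted in culture medium, with vehicle as 0. Survival and toxicity read by MTT reduction.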
In general terms: Tetrazolium dyes change colour on reduction, which living cells bring about.

Data set [4] has as its system SK-N-SH. The data set can be described thus: Effect on ATP level in human SK-N-SH cells at 10 to 20 uM after 48 hrs by bioluminescence analysis. It counts as ADME, cell-based. The gist of the method:
(§2)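 SK-N-SH cells given 5 μM oligomeric Aβ1–42 together with 10 or 20 μM inhibitor, 1 μM CsA, or vehicle. Controls were Aβ alone and cells without Aβ. After 48 h, ATP level or CcO enzymatic activity measured in cell lysates.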

For data set [5], the system named is SK-N-SH. The data set can be described thus: Effect on cytochrome c oxidase activity in human SK-N-SH cells at 10 to 20 uM after 48 hrs by spectrophotometrical analysis. It counts as ADME, cell-based. Summed up: as §2

Peptidyl-prolyl cis-trans isomerase F, mitochondrial (Mus musculus), sequence (Q99KR7 whole entry): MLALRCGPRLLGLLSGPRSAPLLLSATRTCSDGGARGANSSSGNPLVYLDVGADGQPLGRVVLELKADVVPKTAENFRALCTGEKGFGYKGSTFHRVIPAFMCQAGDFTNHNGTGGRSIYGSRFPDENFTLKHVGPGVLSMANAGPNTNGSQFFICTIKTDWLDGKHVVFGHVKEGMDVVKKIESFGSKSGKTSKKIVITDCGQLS

Turning to `Cc1nc(-c2ccc(OCC(C)C)c(C#N)c2)sc1C(=O)Nc1ccc(S(N)(=O)=O)cc1`, the inhibition entry in data set [1] is “Dose-dependent effect”. The Activity result (in data set [2]; with SK-N-SH [3]; with SK-N-SH [4]; in the data set on SK-N-SH [5]) was “Non-toxic” in each case.
